Measured values as given in ChEMBL document CHEMBL1131320, “Role of the C(6)-hydroxy group in bicyclomycin: synthesis, structure, and chemical, biochemical, and biological properties” (1998).
In brackets after ≈: the same amount, converted by molar mass.

Legend:
Escherichia coli [1] = assay: The compound was tested for minimum inhibitory concentration (MIC) against Escherichia coli W3350 cells.; assay type: functional
In short: (§1)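 Filter-disk assay; MIC taken as the average minimum inhibitory concentration from duplicate tests.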

Escherichia coli [2] = assay: The compound was tested for the % inhibition of transcription termination (TT) activity in Escherichia coli-rho at 100 uM; assay type: functional
In short: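 Rho-dependent transcription termination (Platt method), at pH 7.9 with [α-³²P]UTP label and purified E. coli rho. Percent termination is read at 100 µM.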

Escherichia coli [3] = assay: The compound was tested for the concentration to inhibit 50% of transcription termination activity in Escherichia coli-rho and is expressed in I50.; assay type: functional
In short: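 Rho-dependent transcription termination following Platt and co-workers, at pH 7.9 with [α-³²P]UTP and rho purified from E. coli AR120/p39-AS. I50 is the average 50% inhibition concentration from duplicate tests.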

[4] = target: Transcription termination factor rho (Escherichia coli) (UniProt P0AG30); assay: The compound was tested for the % inhibition of rho poly(C)-stimulated ATPase activity at 400 uM
[5] = target: Transcription termination factor rho (Escherichia coli) (UniProt P0AG30); assay: The compound was tested for the concentration to inhibit 50% of ATPase activity
Escherichia coli [6] = assay: The compound was tested for minimum inhibitory concentration (MIC) against Escherichia coli W3350 cells; assay type: functional; in short: as §1
Escherichia coli [7] = assay: The compound was tested for the % inhibition of rho poly(C)-stimulated ATPase activity at 400 uM; assay type: functional
In short: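 Poly(C)-dependent ATPase of purified E. coli rho (AR120/p39-AS overexpression, Lowry-quantified), run at pH 7.9 with [γ-³²P]ATP. Percent inhibition is read at 400 µM alongside a concurrently run parent-antibiotic reference.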

Sequence of Transcription termination factor rho (Escherichia coli) (P0AG30 whole entry, looked up): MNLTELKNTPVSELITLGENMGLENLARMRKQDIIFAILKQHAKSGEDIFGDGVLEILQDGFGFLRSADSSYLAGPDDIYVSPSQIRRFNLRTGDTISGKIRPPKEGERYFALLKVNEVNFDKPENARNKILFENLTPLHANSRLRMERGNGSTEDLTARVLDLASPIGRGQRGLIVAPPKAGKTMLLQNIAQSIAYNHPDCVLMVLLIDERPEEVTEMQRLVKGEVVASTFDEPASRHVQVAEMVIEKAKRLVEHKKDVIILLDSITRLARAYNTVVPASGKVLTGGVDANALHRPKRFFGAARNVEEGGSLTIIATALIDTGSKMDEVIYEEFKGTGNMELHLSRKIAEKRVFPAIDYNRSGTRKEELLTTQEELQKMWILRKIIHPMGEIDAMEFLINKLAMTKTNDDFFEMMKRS

Compound	MIC (Escherichia coli [1]) [µg/mL]	inhibition at 100 µM (Escherichia coli [2]) [%]	I50 (Escherichia coli [3]) [µM]	inhibition [4] [%]	I50 [5]	MIC (Escherichia coli [6]; read-out: MIC) [µg/mL]	inhibition at 400 µM (Escherichia coli [7]) [%]	MIC (Escherichia coli [6]) [µg/mL]
C=C1CCOC2([C@@H](O)[C@@](C)(O)CO)NC(=O)[C@@]1(N(C)C)NC2=O	> 32	1	> 100	1	> 400	–	–	–
C=C1CCOC2([C@@H](O)[C@@](C)(O)CO)NC(=O)[C@@]1(NC)NC2=O	–	2	> 100	3	> 400	> 32	–	–
C=C1CCOC2([C@@H](O)[C@@](C)(O)CO)NC(=O)[C@@]1(N(C)O)NC2=O	–	0	> 100	16	> 400	> 32	–	–
C=C1CCOC2([C@@H](O)[C@@](C)(O)CO)NC(=O)[C@@]1(N(C)OC)NC2=O	–	0	> 100	7	> 400	> 32	–	–
C=C1CCOC2([C@@H](O)[C@@](C)(O)CO)NC(=O)[C@@]1(N)NC2=O	> 32	5	> 100	–	> 400	–	17	–
C=C1CCOC2([C@@H](O)[C@@](C)(O)CO)NC(=O)[C@@]1(O)NC2=O	–	100	5	–	–	–	–	250 (≈ 827 µM)
C=C1CCOC2([C@@H](O)[C@@](C)(O)CO)NC(=O)[C@@]1(S)NC2=O	–	8	> 100	28	> 400	> 32	–	–
C=C1CCOC2([C@@H](O)[C@@](C)(O)CO)NC(=O)[C@@]1(NC(C)=O)NC2=O	–	1	> 100	15	> 400	> 32	–	–
C=C1CCOC2([C@@H](O)[C@@](C)(O)CO)NC(=O)[C@@]1(NO)NC2=O	–	22	> 100	45	> 400	> 32	–	–
C=C1CCOC2([C@@H](O)[C@@](C)(O)CO)NC(=O)[C@@]1(NOC)NC2=O	–	0	> 100	13	> 400	> 32	–	–
